Experimental data published in ChEMBL document CHEMBL1139927, “A new class of nifuroxazide analogues: synthesis of 5-nitrothiophene derivatives with antimicrobial activity against multidrug-resistant Staphylococcus aureus” (2007).
In brackets after ≈: the same amount, converted by molar mass.

Columns and labels:
Format in all cases: functional
Staphylococcus aureus [1] = assay: Antimicrobial activity against multidrug-resistant Staphylococcus aureus 3SP/R33 after 18 hrs by serial dilution test; settings: 3SP/R33, 18 h
How it was run: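 Broth twofold macro-dilution in Tryptic Soy Broth. Inoculum came from fresh cultures grown on plate count agar for 18 h at 35 °C and was adjusted to McFarland no. 1. Compound stocks were made in DMSO (2–5% in assay), with ethanol as co-solvent, and diluted in TSB. Tubes were incubated at 35 °C for 18 h. MIC = lowest concentration giving no visible growth; run in quadruplicate.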

Staphylococcus aureus [2] = assay: Antimicrobial activity against Staphylococcus aureus ATCC 25923 after 18 hrs by serial dilution test; settings: ATCC 25923, 18 h
How it was run: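 Twofold broth macro-dilution in Tryptic Soy Broth. Inoculum taken from fresh 18 h, 35 °C cultures on plate count agar and adjusted to McFarland no. 1. Compounds prepared as DMSO stocks and diluted in TSB, with ethanol as co-solvent and 2–5% DMSO in the assay. Tubes incubated at 35 °C for 18 h and read visually. MIC is the lowest concentration giving complete growth inhibition; run in quadruplicate.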

Staphylococcus aureus [3] = assay: Antimicrobial activity against multidrug-resistant Staphylococcus aureus 3SP/R33 […] after 24 hrs; settings: 3SP/R33, 24 h
How it was run: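 MBC: 10 µL was taken from each tube that stayed clear in the broth dilution MIC test. Each aliquot was spread over the whole surface of a Müller–Hinton agar plate, and plates were incubated at 35 °C for 24 h to read bactericidal concentration.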

With CCCCNc1ccc(C(=O)N/N=C/c2ccc([N+](=O)[O-])s2)cc1 the MIC (Staphylococcus aureus [1]) was 6.22 µg/mL (≈ 18 µM), the MIC (Staphylococcus aureus [2]) was no more than 22.4 µM and the MBC (Staphylococcus aureus [3]) was greater than 49.8 µg/mL.
Compound O=C(N/N=C/c1ccc([N+](=O)[O-])s1)c1ccccc1 has an MIC (Staphylococcus aureus [1]) of 3.9 µg/mL (≈ 14.2 µM), an MIC (Staphylococcus aureus [2]) of no more than 16.7 µM and an MBC (Staphylococcus aureus [3]) of no less than 125 µg/mL.
In the case of O=C(N/N=C/c1ccc([N+](=O)[O-])s1)c1ccc(Cl)cc1, the MIC (Staphylococcus aureus [1]) is reported as 1.09 µg/mL (≈ 3.52 µM), the MIC (Staphylococcus aureus [2]) is reported as no more than 5.52 µM and the MBC (Staphylococcus aureus [3]) is reported as 2.18 µg/mL (≈ 7.04 µM).
CCCCc1ccc(C(=O)N/N=C/c2ccc([N+](=O)[O-])s2)cc1 gave an MIC (Staphylococcus aureus [1]) of 12.7 µg/mL (≈ 38.3 µM), an MIC (Staphylococcus aureus [2]) of no more than 40.7 µM and an MBC (Staphylococcus aureus [3]) greater than 50.8 µg/mL.
CCc1ccc(C(=O)N/N=C/c2ccc([N+](=O)[O-])s2)cc1 showed an MIC (Staphylococcus aureus [1]) of 5.8 µg/mL (≈ 19.1 µM), an MIC (Staphylococcus aureus [2]) of no more than 22.2 µM and an MBC (Staphylococcus aureus [3]) greater than 92.8 µg/mL.
O=C(N/N=C/c1ccc([N+](=O)[O-])s1)c1ccc(Br)cc1 showed an MIC (Staphylococcus aureus [1]) of 0.63 µg/mL (≈ 1.78 µM), an MIC (Staphylococcus aureus [2]) of no more than 2.12 µM and an MBC (Staphylococcus aureus [3]) of 0.63 µg/mL (≈ 1.78 µM).
CCCOc1ccc(C(=O)N/N=C/c2ccc([N+](=O)[O-])s2)cc1 showed an MIC (Staphylococcus aureus [2]) of no more than 24.3 µM.
CC(=O)c1ccc(C(=O)N/N=C/c2ccc([N+](=O)[O-])s2)cc1 showed an MIC (Staphylococcus aureus [1]) of 0.11 µg/mL (≈ 0.347 µM), an MIC (Staphylococcus aureus [2]) of no more than 0.44 µM and an MBC (Staphylococcus aureus [3]) of 0.22 µg/mL (≈ 0.693 µM).
With O=C(N/N=C/c1ccc([N+](=O)[O-])s1)c1ccc(Cl)c(Cl)c1 the MIC (Staphylococcus aureus [1]) was 0.63 µg/mL (≈ 1.83 µM), the MIC (Staphylococcus aureus [2]) was no more than 2.21 µM and the MBC (Staphylococcus aureus [3]) was 0.63 µg/mL (≈ 1.83 µM).
Compound O=C(N/N=C/c1ccc([N+](=O)[O-])s1)c1ccc(I)cc1 has an MIC (Staphylococcus aureus [1]) of 5.55 µg/mL (≈ 13.8 µM), an MIC (Staphylococcus aureus [2]) of no more than 14 µM and an MBC (Staphylococcus aureus [3]) greater than 88.8 µg/mL.
In the case of CC(C)c1ccc(C(=O)N/N=C/c2ccc([N+](=O)[O-])s2)cc1, the MIC (Staphylococcus aureus [1]) is reported as 5.02 µg/mL (≈ 15.8 µM), the MIC (Staphylococcus aureus [2]) is reported as no more than 28.6 µM and the MBC (Staphylococcus aureus [3]) is reported as greater than 40.2 µg/mL.
With C=Cc1ccc(C(=O)N/N=C/c2ccc([N+](=O)[O-])s2)cc1 the MIC (Staphylococcus aureus [1]) was 3.38 µg/mL (≈ 11.2 µM), the MIC (Staphylococcus aureus [2]) was no more than 15.7 µM and the MBC (Staphylococcus aureus [3]) was greater than 54 µg/mL.
CCCc1ccc(C(=O)N/N=C/c2ccc([N+](=O)[O-])s2)cc1 was tested, and the MIC (Staphylococcus aureus [1]) was 7.25 µg/mL (≈ 22.8 µM), the MIC (Staphylococcus aureus [2]) was no more than 36.5 µM and the MBC (Staphylococcus aureus [3]) was greater than 29 µg/mL.
CCCCOc1ccc(C(=O)N/N=C/c2ccc([N+](=O)[O-])s2)cc1 showed an MIC (Staphylococcus aureus [1]) of 10.3 µg/mL (≈ 29.7 µM), an MIC (Staphylococcus aureus [2]) of no more than 35.4 µM and an MBC (Staphylococcus aureus [3]) greater than 41.2 µg/mL.
